Measured values: ChEMBL document CHEMBL2202960, “Discovery of the investigational drug TAK-441, a pyrrolo[3,2-c]pyridine derivative, as a highly potent and orally active hedgehog signaling inhibitor: modification of the core skeleton for improved solubility” (Bioorg Med Chem, 2012)
Values after ≈ are worked out from the molar mass of the structure shown. One block for each compound: values may come before it.

Columns and labels:
[1] = Solubility of the compound in lapanese pharmacopoeia second fluid at pH 6.8; assay type: physicochemical; settings: Japanese Pharmacopoeia second fluid
Method in brief: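 Solubility was measured in Japanese Pharmacopoeia second fluid, pH 6.8. After incubation, precipitate was removed by filter-plate filtration and dissolved compound in the filtrate was quantified by HPLC.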

[2] = molecular target: Sonic hedgehog protein (Mus musculus, UniProt Q62226); assay: Inhibition of recombinant mouse Shh-N expressed in mouse NIH3T3/Gli-luc cells assessed as inhibition of Gli1 expression after 48 hrs by luciferase reporter gene assay; assay type: cell-based
Sonic hedgehog protein, sequence (Q62226 25-198 limits assumed): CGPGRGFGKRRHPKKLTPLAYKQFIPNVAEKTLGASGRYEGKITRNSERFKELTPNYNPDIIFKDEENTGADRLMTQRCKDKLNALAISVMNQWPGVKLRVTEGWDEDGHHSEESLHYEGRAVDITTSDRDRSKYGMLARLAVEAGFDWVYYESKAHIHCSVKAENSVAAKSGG
Method in brief: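 NIH3T3/Gli-luc cells were kept in DMEM with 10% FBS and 500 µg/mL G418, then seeded overnight on collagen-coated plates at 7.5×10³ cells/well (37 °C, 5% CO2). Final well conditions were 5.8% FBS, 1 µg/mL Shh-N and 0.03–1000 nM compound (n = 4 wells), incubated 48 h. Controls used 0.1% DMSO ± Shh-N. Read-out was Bright-Glo luciferase, and IC50 is the mean of four measurements.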

[3] = AUC (0 to 24 hrs) in nu/nu BALB/c mouse at 100 mg/kg, po; assay type: ADME, organism-based; set-up: time < 24 hr, dose 100 mg/kg, route oral; settings: plasma
[4] = Cmax in nu/nu BALB/c mouse at 100 mg/kg, po; assay type: ADME, organism-based; set-up: dose 100 mg/kg, route oral; settings: in vivo
[5] = tested on: Mus musculus; assay: Gli1 mRNA expression level in human PAN-04 cells xenografted mouse tumor at 25 mg/kg, po after 24 hrs of first dose relative to control; settings: PAN-04, po
[6] = Oral bioavailability in dog at 10 mg/kg; assay type: ADME, organism-based, Canis lupus familiaris; settings: in vivo
Method in brief: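 Fed dogs (n = 4) given 1 mg/kg iv and 10 mg/kg po. Plasma was deproteinized with methanol containing internal standard, centrifuged, and diluted in 0.01 mol/L ammonium formate/[MeCN/formic acid 100:0.2] (7:3). F was calculated per animal from AUC_0–24h after oral versus intravenous dosing in the same dog.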

[7] = Oral bioavailability in rat at 10 mg/kg; assay type: ADME, organism-based; settings: in vivo
Method in brief: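 Rats (n = 3, listed as non-fasted) given 1 mg/kg iv and 10 mg/kg po. Plasma was deproteinized with methanol containing internal standard, centrifuged, and diluted in 0.01 mol/L ammonium formate/[MeCN/formic acid 100:0.2] (7:3). F was calculated from mean AUC_0–24h values after oral and intravenous dosing.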

[8] = AUC (0 to 24 hrs) in dog at 10 mg/kg, po; assay type: ADME, organism-based, Canis lupus familiaris; set-up: time < 24 hr, dose 10 mg/kg, route oral; settings: plasma
Method in brief: (§1)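 Fed dogs were dosed at 1 mg/kg iv and 10 mg/kg po. Plasma was collected over 0–24 h, deproteinized with methanol containing an internal standard, centrifuged, and diluted with 0.01 mol/L ammonium formate/(MeCN/formic acid 100:0.2) (7:3) for compound quantitation. AUC_0–24h is reported as mean ± SD of four animals.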

[9] = AUC (0 to 24 hrs) in rat at 10 mg/kg, po; assay type: ADME, organism-based; set-up: time < 24 hr, dose 10 mg/kg, route oral; settings: plasma
Method in brief: (§2)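 Rats were given 1 mg/kg iv or 10 mg/kg po and were non-fasted. Plasma was sampled over 0–24 h, deproteinized with methanol plus an internal standard, centrifuged, diluted in 0.01 mol/L ammonium formate/(MeCN/formic acid 100:0.2) (7:3), and centrifuged again. AUC_0–24h is reported as mean ± SD of three animals.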

[10] = AUC (0 to 24 hrs) in rat at 1 mg/kg, iv; assay type: ADME, organism-based; set-up: time < 24 hr, dose 1 mg/kg, route intravenous; settings: plasma; method in brief: as §2
[11] = AUC (0 to 24 hrs) in dog at 1 mg/kg, iv; assay type: ADME, organism-based, Canis lupus familiaris; set-up: time < 24 hr, dose 1 mg/kg, route intravenous; settings: plasma; method in brief: as §1
[12] = Clearance in dog at 1 mg/kg, iv and 10 mg/kg, po; assay type: ADME, organism-based, Canis lupus familiaris; settings: in vivo
Method in brief: (§3)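 Single doses were given to rats and dogs: 1 mg/kg iv and 10 mg/kg po. Plasma was deproteinized with methanol containing internal standard, then diluted with 0.01 mol/L ammonium formate/(MeCN/formic acid) 7:3. Rat values are the mean ± SD of three non-fasted animals. Dog values come from four fed animals, with F calculated per animal from AUC0–24h.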

[13] = Volume of distribution at steady state in dog at 1 mg/kg, iv and 10 mg/kg, po; assay type: ADME, organism-based, Canis lupus familiaris; settings: in vivo, read-out: Vdss; method in brief: as §3
[14] = Clearance in rat at 1 mg/kg, iv and 10 mg/kg, po; assay type: ADME, organism-based; settings: in vivo; method in brief: as §3
[15] = Volume of distribution at steady state in rat at 1 mg/kg, iv and 10 mg/kg, po; assay type: ADME, organism-based; settings: in vivo, read-out: Vdss; method in brief: as §3
[16] = tested on: Mus musculus; assay: Antitumor activity in Ptc1+/- p53-/- medulloblastoma allograft model of mouse assessed as tumor growth inhibition at 25 mg/kg, po qd for 14 days relative to control; assay type: functional
Method in brief: (§4)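 Medulloblastoma tumours were serially passaged subcutaneously in nude mice (CAnN.Cg-Foxn1nu). Treatment started at 150–250 mm³ tumour volume: oral dosing as a 0.5% methylcellulose suspension for 14 days, once daily per the figure legend. Tumours were measured by caliper, with V = (a×b²)/2. T/C% = mean treated (Vend−Vstart) / control (Vend−Vstart) × 100, with n = 5 and a 1-tailed Shirley-Williams test against vehicle.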

[17] = tested on: Mus musculus; assay: Antitumor activity in Ptc1+/- p53-/- medulloblastoma allograft model of mouse assessed as tumor growth inhibition at 1 mg/kg, po qd for 14 days relative to control; assay type: functional; method in brief: as §4

SMILES: COc1c(C(=O)NC2CCN(C(=O)CO)CC2)n(C)c2c1c(=O)n(CC(=O)c1ccccc1)c1ccccc21
AUC(0-t) at 24 h [3]: 32300 ng·h/mL | Cmax [4]: 3630 ng/mL | solubility [1]: 8.4 µg/mL (≈ 15.8 µM) | level, % of control at 25 mg/kg [5]: 5%

SMILES: CCc1cc2c(c(OCC(F)F)c(C(=O)NC3CCN(C(=O)CO)CC3)n2C)c(=O)n1CC(=O)c1ccccc1
solubility [1]: 84 µg/mL (≈ 150 µM) | IC50 [2]: 4.4 nM

SMILES: CCc1c(C(=O)NC2CCN(C(=O)CO)CC2)n(C)c2cc(CC)n(CC(=O)c3ccccc3)c(=O)c12
IC50 [2]: 95 nM

SMILES: COc1c(C(=O)NC2CCN(C(=O)CO)CC2)n(C)c2c3c(n(CC(=O)c4ccccc4)c(=O)c12)CCCC3
solubility [1]: 80 µg/mL (≈ 150 µM) | IC50 [2]: 96 nM

SMILES: CCc1cc2c(c(OCC(F)(F)F)c(C(=O)NC3CCN(C(=O)CO)CC3)n2C)c(=O)n1CC(=O)c1ccccc1 [TAK-441]
bioavailability [6]: 90.3% | bioavailability [7]: 31.7% | AUC(0-t) at 24 h [8]: 45400 ng·h/mL | AUC(0-t) at 24 h [9]: 8030 ng·h/mL | AUC(0-t) at 24 h [10]: 2530 ng·h/mL | AUC(0-t) at 24 h [11]: 5100 ng·h/mL | clearance [12]: 2.69 mL/min/kg | Vd [13]: 2.18 L/kg | clearance [14]: 6.63 mL/min/kg | Vd [15]: 0.682 L/kg | T/C [16]: 3% | T/C [17]: 46% | AUC(0-t) at 24 h [3]: 206000 ng·h/mL | Cmax [4]: 21500 ng/mL | solubility [1]: 81 µg/mL (≈ 140 µM) | IC50 [2]: 4.4 nM

SMILES: CCc1cc2c(c(OCCF)c(C(=O)NC3CCN(C(=O)CO)CC3)n2C)c(=O)n1CC(=O)c1ccccc1
solubility [1]: 69 µg/mL (≈ 128 µM) | IC50 [2]: 4.9 nM

Now from value to compound:

solubility [1]: 77 µg/mL (≈ 156 µM) | IC50 [2]: 14 nM
SMILES: COc1c(C(=O)NC2CCN(C(=O)CO)CC2)n(C)c2cc(C)n(CC(=O)c3ccccc3)c(=O)c12

solubility [1]: 58 µg/mL (≈ 111 µM) | IC50 [2]: 6.9 nM
SMILES: CCOc1c(C(=O)NC2CCN(C(=O)CO)CC2)n(C)c2cc(CC)n(CC(=O)c3ccccc3)c(=O)c12

solubility [1]: 63 µg/mL (≈ 124 µM) | IC50 [2]: 5.7 nM
SMILES: CCc1cc2c(c(OC)c(C(=O)NC3CCN(C(=O)CO)CC3)n2C)c(=O)n1CC(=O)c1ccccc1
